According to ChEMBL document CHEMBL1649392, “Synthesis of substituted 3-amino-N-phenyl-1H-indazole-1-carboxamides endowed with antiproliferative activity” (Eur J Med Chem, 2011):
Activity calls are given as the source filed them.

What was measured:
SF-295 = test: Antiproliferative activity against human SF295 cells after 48 hrs by sulforhodamine B assay; type: functional; conditions: SF-295, 48 h
Outline: (§1)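 NCI 60-cell-line panel covering nine cancer types (leukemia, non-small cell lung, colon, CNS, melanoma, ovarian, renal, prostate, breast). Compounds were first tested at a single dose, then in a five-dose screen (series starting 0.01, 0.1 …) if they met NCI threshold criteria. Reported per line: GI50 (molar concentration inhibiting 50% net growth), TGI (total growth inhibition) and LC50 (50% net cell death).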

PC-3 = test: Antiproliferative activity against human PC3 cells after 48 hrs by sulforhodamine B assay; type: functional; conditions: PC-3, 48 h; outline: as §1
MCF7 = test: Antiproliferative activity against human MCF7 cells after 48 hrs by sulforhodamine B assay; type: functional; conditions: MCF7, 48 h; outline: as §1
HOP-62 = test: Antiproliferative activity against human HOP62 cells after 48 hrs by sulforhodamine B assay; type: functional; conditions: HOP-62, 48 h; outline: as §1
LOX IMVI = test: Antiproliferative activity against human LOXIMVI cells after 48 hrs by sulforhodamine B assay; type: functional; outline: as §1
Malme-3M = test: Antiproliferative activity against human MALME-3M cells after 48 hrs by sulforhodamine B assay; type: functional; outline: as §1
NCI-H460 = test: Antiproliferative activity against human NCI-H460 cells after 48 hrs by sulforhodamine B assay; type: functional; conditions: NCI-H460, 48 h; outline: as §1
NCI-H226 = test: Antiproliferative activity against human NCI-H226 cells after 48 hrs by sulforhodamine B assay; type: functional; conditions: NCI-H226, 48 h; outline: as §1
T47D = test: Antiproliferative activity against human T47D cells after 48 hrs by sulforhodamine B assay; type: functional
Outline: (§2)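 NCI 60-cell-line panel screen: single dose 10 µM first, then 5-dose testing (0.01, 0.1, … molar series). For each line, GI50 is the molar concentration giving 50% inhibition of net cell growth, TGI gives total inhibition of net growth, and LC50 gives 50% net cell death. Method follows the NCI DTP protocol.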

SK-MEL-2 = test: Antiproliferative activity against human SK-MEL-2 cells after 48 hrs by sulforhodamine B assay; type: functional; conditions: SK-MEL-2, 48 h; outline: as §1
[1] = Antiproliferative activity against human […] cells after 48 hrs by sulforhodamine B assay; type: functional; outline: as §1
BT-549 = test: Antiproliferative activity against human BT549 cells after 48 hrs by sulforhodamine B assay; type: functional; conditions: BT-549, 48 h; outline: as §1
TK-10 = test: Antiproliferative activity against human TK10 cells after 48 hrs by sulforhodamine B assay; type: functional; conditions: TK-10, 48 h; outline: as §2
HT-29 = test: Antiproliferative activity against human HT-29 cells after 48 hrs by sulforhodamine B assay; type: functional; conditions: HT-29, 48 h; outline: as §1
SK-MEL-5 = test: Antiproliferative activity against human SK-MEL-5 cells after 48 hrs by sulforhodamine B assay; type: functional; conditions: SK-MEL-5, 48 h; outline: as §1
NCI-H23 = test: Antiproliferative activity against human NCI-H23 cells after 48 hrs by sulforhodamine B assay; type: functional; conditions: NCI-H23, 48 h; outline: as §1
CCRF-CEM = test: Antiproliferative activity against human CCRF-CEM cells after 48 hrs by sulforhodamine B assay; type: functional; outline: as §1
K562 = test: Induction of cell cycle arrest in human K562 cells assessed as decrease in accumulation at G2/M phase at 40 uM after 24 hrs by flow cytometric analysis; type: functional, cell-based
Outline: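 K562 myeloblastic leukemia cells cultured 24 h with compound at 20, 40 or 60 µM, or untreated. Cells washed in ice-cold PBS and resuspended at 10⁶/mL in hypotonic propidium iodide (50 µg/mL) with 0.03% Nonidet P-40 in 0.1% sodium citrate. After 30 min, DNA content read by flow cytometry; sub-G0/G1, G0/G1, S and G2/M fractions scored.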

HL-60(TB) = test: Antiproliferative activity against human HL-60(TB) cells after 48 hrs by sulforhodamine B assay; type: functional; conditions: HL-60, 48 h
Outline: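 Tested by the National Cancer Institute in its full tumour cell panel covering nine cancer types, including leukemia. Compounds were first screened at a single dose. Those passing the preset inhibition threshold then went to a 5-dose screen. GI50 is the molar concentration giving 50% inhibition of net cell growth; TGI and LC50 were also derived.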

DU-145 = test: Antiproliferative activity against human DU145 cells after 48 hrs by sulforhodamine B assay; type: functional; conditions: DU-145, 48 h; outline: as §1
786-0 = test: Antiproliferative activity against human 786-0 cells after 48 hrs by sulforhodamine B assay; type: functional; conditions: 786-0, 48 h; outline: as §1
SF-539 = test: Antiproliferative activity against human SF539 cells after 48 hrs by sulforhodamine B assay; type: functional; conditions: SF-539, 48 h; outline: as §1
NCI/ADR-RES = test: Antiproliferative activity against human NCI/ADR-RES cells after 48 hrs by sulforhodamine B assay; type: functional; outline: as §1
U-251 = test: Antiproliferative activity against human U251 cells after 48 hrs by sulforhodamine B assay; type: functional; conditions: U-251, 48 h; outline: as §2
M14 = test: Antiproliferative activity against human M14 cells after 48 hrs by sulforhodamine B assay; type: functional; conditions: M14, 48 h; outline: as §1
MDA-MB-231 = test: Antiproliferative activity against human MDA-MB-231 cells after 48 hrs by sulforhodamine B assay; type: functional; conditions: MDA-MB-231, 48 h; outline: as §1
A498 = test: Antiproliferative activity against human A498 cells after 48 hrs by sulforhodamine B assay; type: functional; conditions: A498, 48 h; outline: as §1
MDA-MB-435 = test: Antiproliferative activity against human MDA-MB-435 cells after 48 hrs by sulforhodamine B assay; type: functional; conditions: MDA-MB-435, 48 h; outline: as §1
[2] = read-out: LC50 (the source's name)

SMILES: Nc1nn(C(=O)Nc2ccc(Cc3ccccc3)cc2)c2ccc(Cl)cc12
- GI50 (SF-295): 0.0515 µM
- LC50 (SF-295): > 100 µM
- TGI (SF-295): 24.2 µM
- GI50 (PC-3): 2.9 µM
- TGI (PC-3): 44.3 µM
- CC50 (PC-3; [2]): > 100 µM
- GI50 (MCF7): 0.395 µM
- TGI (MCF7): 18.8 µM
- CC50 (MCF7; [2]): 84 µM
- GI50 (HOP-62): 1.21 µM
- LC50 (concentration causing 50% net cell death) (HOP-62): 59.7 µM
- TGI (HOP-62): 16.4 µM
- GI50 (LOX IMVI): 0.0503 µM
- LC50 (concentration causing 50% net cell death) (LOX IMVI): 53.2 µM
- TGI (LOX IMVI): 18.4 µM
- GI50 (Malme-3M): 6.69 µM
- LC50 (concentration causing 50% net cell death) (Malme-3M): > 100 µM
- TGI (Malme-3M): 54.8 µM
- GI50 (NCI-H460): 0.0645 µM
- TGI (NCI-H460): 14.7 µM
- CC50 (NCI-H460; [2]): 60.6 µM
- GI50 (NCI-H226): 15.4 µM
- TGI (NCI-H226): 66.7 µM
- CC50 (NCI-H226; [2]): > 100 µM
- GI50 (T47D): 0.0741 µM
- LC50 (concentration giving 50% net cell death) (T47D): > 100 µM
- TGI (T47D): 27.6 µM
- GI50 (SK-MEL-2): 33.6 µM
- TGI (SK-MEL-2): > 100 µM
- CC50 (SK-MEL-2; [2]): > 100 µM
- GI50 [1]: 2.58 µM
- TGI [1]: 46.5 µM
- CC50 [1, 2]: > 100 µM
- GI50 (BT-549): 5.88 µM
- TGI (BT-549): 44 µM
- CC50 (BT-549; [2]): > 100 µM
- GI50 (TK-10): 15.6 µM
- TGI (TK-10): 38.7 µM
- CC50 (TK-10; [2]): 96.3 µM
- GI50 (HT-29): 1.15 µM
- LC50 (concentration giving 50% net cell death) (HT-29): 79.1 µM
- TGI (HT-29): 24 µM
- GI50 (SK-MEL-5): 0.283 µM
- TGI (SK-MEL-5): 21.1 µM
- CC50 (SK-MEL-5; [2]): 80.2 µM
- GI50 (NCI-H23): 5.34 µM
- TGI (NCI-H23): 68.4 µM
- CC50 (NCI-H23; [2]): > 100 µM
- GI50 (CCRF-CEM): 1.23 µM
- LC50 (concentration causing 50% net cell death) (CCRF-CEM): > 100 µM
- TGI (CCRF-CEM): 34.4 µM
- Activity (K562): Active
- GI50 (HL-60(TB)): 2.62 µM
- TGI (HL-60(TB)): 42.1 µM
- CC50 (HL-60(TB); [2]): > 100 µM
- GI50 (DU-145): 10.4 µM
- TGI (DU-145): 28.9 µM
- CC50 (DU-145; [2]): 80 µM
- GI50 (786-0): 3.92 µM
- TGI (786-0): 28.2 µM
- CC50 (786-0; [2]): 94.4 µM
- GI50 (SF-539): 1.51 µM
- TGI (SF-539): 11.5 µM
- CC50 (SF-539; [2]): 38.8 µM
- GI50 (NCI/ADR-RES): 11 µM
- TGI (NCI/ADR-RES): 39.1 µM
- CC50 (NCI/ADR-RES; [2]): > 100 µM
- GI50 (U-251): 12.5 µM
- LC50 (concentration giving 50% net cell death) (U-251): 58.4 µM
- TGI (U-251): 27 µM
- GI50 (M14): 0.0888 µM
- TGI (M14): 14 µM
- CC50 (M14; [2]): > 100 µM
- GI50 (MDA-MB-231): 5.33 µM
- TGI (MDA-MB-231): 37.6 µM
- CC50 (MDA-MB-231; [2]): > 100 µM
- GI50 (A498): 16.1 µM
- TGI (A498): 60.7 µM
- CC50 (A498; [2]): > 100 µM
- GI50 (MDA-MB-435): 0.0813 µM
- TGI (MDA-MB-435): > 100 µM
- CC50 (MDA-MB-435; [2]): > 100 µM
